Measurements from different studies.
Protocols differ between the studies behind these lines.
Target: Mitogen-activated protein kinase kinase kinase kinase 2 (MAP4K2, Homo sapiens, UniProt Q12851)
Sequence (Q12851 1-820, as in one of the studies): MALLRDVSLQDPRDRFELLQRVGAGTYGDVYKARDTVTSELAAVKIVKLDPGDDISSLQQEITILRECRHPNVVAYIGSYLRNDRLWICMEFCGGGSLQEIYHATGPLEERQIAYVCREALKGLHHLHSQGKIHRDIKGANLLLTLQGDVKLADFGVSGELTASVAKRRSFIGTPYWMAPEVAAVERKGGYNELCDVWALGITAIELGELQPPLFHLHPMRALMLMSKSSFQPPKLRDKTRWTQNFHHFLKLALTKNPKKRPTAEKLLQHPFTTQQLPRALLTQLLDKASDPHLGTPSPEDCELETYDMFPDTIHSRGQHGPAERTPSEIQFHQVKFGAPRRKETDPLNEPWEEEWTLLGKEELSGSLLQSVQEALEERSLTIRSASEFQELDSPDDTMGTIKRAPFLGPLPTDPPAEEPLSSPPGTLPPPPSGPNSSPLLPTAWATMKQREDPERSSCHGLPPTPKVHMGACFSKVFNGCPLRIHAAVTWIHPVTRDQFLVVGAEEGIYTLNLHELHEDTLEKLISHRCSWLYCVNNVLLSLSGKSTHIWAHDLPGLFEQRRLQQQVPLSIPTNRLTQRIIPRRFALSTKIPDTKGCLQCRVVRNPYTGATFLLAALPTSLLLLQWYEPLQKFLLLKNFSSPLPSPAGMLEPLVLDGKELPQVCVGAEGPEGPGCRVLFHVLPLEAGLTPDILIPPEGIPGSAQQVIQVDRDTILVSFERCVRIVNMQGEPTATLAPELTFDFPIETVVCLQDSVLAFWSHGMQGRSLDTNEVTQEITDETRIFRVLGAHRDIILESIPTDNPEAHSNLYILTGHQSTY

| SMILES | read-out | method | tested at | remaining binding |
| --- | --- | --- | --- | --- |
| CCN1CCN(Cc2ccc(C(=O)Nc3ccc(C)c(Oc4ccc5c(c4)CC(=O)N5)c3)cc2C(F)(F)F)CC1 | binding | competition with immobilised ligand | 1 µM | 100% |
| O=C(c1ccc(Nc2nccc(-c3cc4ccccc4s3)n2)cc1)N1CCC(N2CCCC2)CC1 | binding | competition with immobilised ligand | 1 µM | 52% |
| CN(C)c1ncc(F)c(-c2cnn3ncccc23)n1 | binding |  | 1 µM | 82% |
| C[C@@H](c1ccc(-n2cnc3c(N)ncnc32)cc1)N1CCc2nn(C)c(Cc3ccccc3)c2C1=O | binding | competition with immobilised ligand | 0.1 µM | 100% |
| CN(C)c1nccc(-c2cnc3ncccn23)n1 | binding |  | 1 µM | 54% |
| CNC(=O)Nc1ccc2c(c1)CC[C@@]21OC(=O)N(CC(=O)N(Cc2ccc(F)cc2)[C@@H](C)C(F)(F)F)C1=O | cell-free assay | competition with immobilised ligand | 1 µM | 76% |
| F[C@@H]1CCN(c2nccc(-c3cnn4ncccc34)n2)C1 | binding |  | 1 µM | 100% |
| CNC(=O)[C@@H]1CC[C@@H](n2c(-c3ccc4cnccc4c3)nc3ccc(C(=O)NCc4cccc(C(N)=O)c4)cc32)C1 | binding | competition with immobilised ligand | 1 µM | 100% |
| O=C(O)c1cc(-c2ccc(C3CCNCC3)cc2)c2ccc(-c3ccc(C(F)(F)F)cc3)cc2c1 | cell-free assay | competition with immobilised ligand | 1 µM | 100% |
| FC(F)(F)Oc1cccc(-c2cnc3ccc(-c4ccncc4)nn23)c1 | cell-free assay | competition with immobilised ligand | 5 µM | 17% |
| C[C@H]1CCN(c2nccc(-c3cnn4ncccc34)n2)C1 | binding |  | 1 µM | 71% |
| CC(=O)C1=C(C)N(c2cccc(C(F)(F)F)c2)C(=O)N[C@@H]1c1ccc(C#N)nc1 | cell-free assay | competition with immobilised ligand | 1 µM | 100% |
| O=C(c1ccc(Nc2ncc(Cl)c(-c3cc4ccccc4s3)n2)cc1)N1CCC(N2CCCC2)CC1 | binding | competition with immobilised ligand | 1 µM | 36% |
| O=C(Nc1c[nH]nc1C(=O)NC1CCNCC1)c1cc(F)cc(F)c1 | binding | competition with immobilised ligand | 1 µM | 69% |
| c1cncc(-c2cccc(Nc3nccc(NC4CCCCC4)n3)c2)c1 | binding | competition with immobilised ligand | 10 µM | 67% |
| O=C(NCCCN1CCOCC1)c1ccc(Nc2nccc(-c3cc4ccccc4s3)n2)cc1 | binding | competition with immobilised ligand | 1 µM | 73% |
| O=C(NCc1ncc(C(F)(F)F)cc1Cl)c1ccc2c(c1)C1(CCS(=O)(=O)CC1)[C@@H](C1CC1)N2S(=O)(=O)c1ccc(F)cc1 | cell-free assay | competition with immobilised ligand | 1 µM | 91% |
| CN(c1nccc(-c2cnn3ncccc23)n1)C1CC1 | binding |  | 1 µM | 100% |
| CO[C@H]1CC[C@H](CNc2ccc(S(=O)(=O)NC(=O)c3ccc(N4CCN(CC5=C(c6ccc(Cl)cc6)CC(C)(C)CC5)CC4)cc3Oc3cnc4[nH]ccc4c3)cc2[N+](=O)[O-])CC1 | cell-free assay | competition with immobilised ligand | 1 µM | 83% |
| CN(CCCC(F)(F)F)c1nccc(-c2cnn3ncccc23)n1 | binding |  | 1 µM | 100% |
| Cc1c[nH]c2nccc(Oc3c(F)cc(Nc4cc(Cl)nc(N)n4)cc3F)c12 | cell-free assay | competition with immobilised ligand | 0.1 µM | 69% |
| COc1ccnn2ncc(-c3ccnc(N(C)C)n3)c12 | binding |  | 1 µM | 73% |
